PubChem BioAssay
Records with an inconclusive call do not appear. Active and inactive are the calls of the source.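 Rule for the calls, unless noted: active = inhibition over a set limit, the all-compound mean plus 3 SD, in both replicate runs; inconclusive = over that limit in just one replicate run; inactive = at or under that limit in both runs.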

Tests used:
[1] = OD615 S. cerevisiae growth inhibition, permissive medium, pilot counter-assay, permissive growth control for S. cerevisiae lifespan shortening project (AID 705;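 active = growth inhibition above 25% in both replicates, a cutoff set 3 SD above the mean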); details: OD615, 24 h, at 10 µM, active compounds read high
Procedure, shortened: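 assay system = Saccharomyces cerevisiae strain carrying genetically modified DeaD replicative-lifespan system | medium = SC raffinose/galactose permissive medium | dosing = 10 µM single dose, 0.25% DMSO | schedule = 24 h compound exposure at 30 °C after 4 h pre-growth | measured by = OD at 615 nm | read-out basis = growth inhibition from lowered OD615 after 24 h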

[2] = Restrictive medium S. cerevisiae growth inhibition, OD615, pilot screen of yeast lifespan reduction project, restrictive growth control (AID 706;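 active = growth inhibition above a set limit, 3 SD over mean compound inhibition, in both replicates, cut at about 43% in these data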;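 note: modified DeaD lifespan yeast strain shifted to restrictive glucose medium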); details: OD615, 48 h, at 10 µM, active compounds read high
Procedure, shortened: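 Buffer or medium: CSMM-D glucose medium. Material: genetically modified Saccharomyces cerevisiae, DeaD replicative lifespan assay strain. Times: 48 h compound exposure at 30 °C. Measured by: optical density at 615 nm.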

[3] = viability gain of MRP-1-high H69AR cells under doxorubicin, pilot screen, MRP-1 activator project, CellTiter-Glo, duplicate (AID 807;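 active = viability increase at or above a cutoff of the median across tested compounds plus 3 SD, cut at about 8.5% in these data, passing the limit was not always enough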;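 note: compound pretreatment 18-22 h then 72 h combined with doxorubicin; 0% = doxorubicin alone and 100% = vehicle without doxorubicin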); details: H69AR viability with doxorubicin, CellTiter-Glo luminescence; at 10 µM; active compounds read high
[4] = growth suppression of beta-catenin knockout HCT116, pilot screen, human colon tumor cells (AID 823;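 active = cell viability at or below a set limit in both duplicate runs, the limit being the all-compound median minus 4 SD, cut at about 23% in these data, passing the limit was not always enough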;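 note: 0% = wells killed by 20 µM Hyamine and 100% = untreated DMSO cell wells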); details: CellTiter-Glo, 60 h, at 10 µM, active compounds read low
[5] = growth suppression of PTEN-deleted HCT116, pilot screen, cell-based, HCT116 clonal line, CellTiter-Glo (AID 824;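 active = viability at or below 27.92% in each of two runs, the all-compound median minus 4 SD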;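 note: 0% = 20 µM Hyamine control and 100% = vehicle cell control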); details: 60 h, at 10 µM, active compounds read low
[6] = inhibitors of the yeast RAM network, pilot screen, dse1pr::URA3 reporter, 5-FOA selection (AID 869);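 note: 0% = DMSO wells with no growth and 100% = 10 µM 1-NA-PP1 with full growth; RAM network block rescues cells from 5-FOA so hits raise OD615 growth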; details: S. cerevisiae dse1pr::URA3 5-FOA growth, OD615, 2 d; at 10 µM; active compounds read high; strain carries analog-sensitive mutant Cbk1 kinase
[7] = RAM signaling pathway blockade in yeast – S. cerevisiae, Pdr1DBD-CYC8 efflux-inhibited sensitized strain, primary screen (AID 1298;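 active = RAM network inhibition above 8.4% in each of two replicates, 3 SD over the compound average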;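 note: 0% = DMSO untreated cells without growth and 100% = 10 µM 1-NA-PP1 full growth; higher means more yeast growth rescued from 5-FOA killing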); details: S. cerevisiae cbk1-as DSE1-URA3 strain, 5-FOA growth OD615, 2 d; at 50 µM; active compounds read high

CCc1ccc(N(CC(=O)NC2CCCCC2)S(=O)(=O)c2c(C)noc2C)cc1
inactive: growth inhibition [1] -9.43% | growth inhibition [2] -2.85% | viability increase [3] -1.23% | viability [4] 92.2% | viability [5] 92.3% | inhibition [6] 2.05% | RAM network inhibition [7] 4.91%

COc1ccccc1NC(=O)NCCN1C(=O)C2C3C=CC(C3)C2C1=O (configuration not stated)
inactive: growth inhibition [1] -16.2% | growth inhibition [2] -7.88% | viability increase [3] -0.36% | viability [4] 106% | viability [5] 105% | inhibition [6] 1.71% | RAM network inhibition [7] 5.38%

Nc1nc(SCC(=O)NCCCO)nc2sc3c(c12)CCC3
inactive: growth inhibition [1] -8.84% | growth inhibition [2] -4.31% | viability increase [3] -1.44% | viability [4] 96.1% | viability [5] 94% | inhibition [6] 1.44% | RAM network inhibition [7] 0.31%

COCc1cc(C)nc(N2CCN(c3ccccc3)CC2)c1C#N
inactive: growth inhibition [1] -15.6% | growth inhibition [2] -7.64% | viability increase [3] 0.13% | viability [4] 86.3% | viability [5] 81.9% | inhibition [6] 2.28% | RAM network inhibition [7] 6.31%

CCOC(=O)N1CCN(C(=O)Cc2ccc(Cl)cc2)CC1
inactive: growth inhibition [1] 3.9% | growth inhibition [2] -5.01% | viability increase [3] -1.27% | viability [4] 99.2% | viability [5] 95.3% | inhibition [6] 2.03% | RAM network inhibition [7] 6.67%

CCc1cc(=O)oc2cc(OCC(=O)N(CC)CC)c(Cl)cc12
inactive: growth inhibition [1] 6.47% | growth inhibition [2] -5.33% | viability increase [3] 1.34% | viability [4] 109% | viability [5] 104% | inhibition [6] -0.545% | RAM network inhibition [7] 3.66%

CC(C)(C)NC(=O)CSc1nccn1Cc1ccccc1
inactive: growth inhibition [1] -11.7% | growth inhibition [2] -5.1% | viability increase [3] -1.52% | viability [4] 95.9% | viability [5] 93% | inhibition [6] 1.66% | RAM network inhibition [7] 4.82%

CCCCn1c(CNC(=O)c2cccs2)nc2ccccc21
inactive: growth inhibition [1] -5.02% | growth inhibition [2] -5.51% | viability increase [3] -3.7% | viability [4] 101% | viability [5] 94.5% | inhibition [6] -0.215% | RAM network inhibition [7] -1.56%

O=C1c2oc3ccc(Cl)cc3c(=O)c2C(c2ccco2)N1CCN1CCOCC1 (configuration not stated)
inactive: growth inhibition [1] -2.05% | growth inhibition [2] -4.56% | viability increase [3] -5.51% | viability [4] 89.6% | viability [5] 90.4% | inhibition [6] 0.415% | RAM network inhibition [7] -1.88%

O=C(CCCC(=O)OCC(F)(F)C(F)F)Nc1nccs1
inactive: growth inhibition [1] -7.96% | growth inhibition [2] 8.98% | viability increase [3] -0.61% | viability [4] 101% | viability [5] 102% | inhibition [6] 1.56% | RAM network inhibition [7] -0.01%

CCCS(=O)(=O)c1nc(S(=O)(=O)c2ccc(C)cc2)c(N2CCCC2)s1
inactive: growth inhibition [1] -0.655% | growth inhibition [2] 9.56% | viability increase [3] -2.03% | viability [4] 103% | viability [5] 96.3% | inhibition [6] 4.48% | RAM network inhibition [7] 10.2%

Cc1cc(C)n(Cc2ccccc2F)c(=O)c1C#N
inactive: growth inhibition [1] -7.71% | growth inhibition [2] -16.5% | viability increase [3] -1.4% | viability [4] 105% | viability [5] 96.9% | inhibition [6] 0.375% | RAM network inhibition [7] 4.95%

COc1ccc(-c2nc(-c3ccc(Br)o3)no2)cc1OC
inactive: growth inhibition [1] -7.45% | growth inhibition [2] -17.9% | viability increase [3] -0.69% | viability [4] 86.3% | viability [5] 78.6% | inhibition [6] 0.88% | RAM network inhibition [7] 2.25%

CCOC(=O)c1[nH]c(=O)[nH]c1COC(=O)c1cc2ccccc2o1
inactive: growth inhibition [1] -14.6% | growth inhibition [2] -12.6% | viability increase [3] -1.09% | viability [4] 92.6% | viability [5] 105% | inhibition [6] -0.22% | RAM network inhibition [7] 2.38%

C/C=C/Cn1c(N(C)Cc2ccccc2)nc2c1c(=O)[nH]c(=O)n2C
inactive: growth inhibition [1] -17.4% | growth inhibition [2] -23.1% | viability increase [3] 0.04% | viability [4] 102% | viability [5] 87.6% | inhibition [6] 0.445% | RAM network inhibition [7] 3.49%

COc1cc(NC(=O)COc2ccc(F)cc2)nc(OC)n1
inactive: growth inhibition [1] -2.6% | growth inhibition [2] 11.7% | viability increase [3] -3.92% | viability [4] 101% | viability [5] 101% | inhibition [6] 1.72% | RAM network inhibition [7] 1.08%

O=C(NCCN1CCOCC1)c1ccc2c(c1)N(Cc1ccc(F)cc1)C(=O)CS2
inactive: growth inhibition [1] -16.1% | growth inhibition [2] -8.1% | viability increase [3] 3.02% | viability [4] 92.5% | viability [5] 88.9% | inhibition [6] 0.08% | RAM network inhibition [7] 0.11%

COc1cc2[nH]c(=O)n(CCCCCC(=O)NCCCN3CCC(C)CC3)c(=O)c2cc1OC
inactive: growth inhibition [1] -13.8% | growth inhibition [2] -6.3% | viability increase [3] -0.8% | viability [4] 93.8% | viability [5] 101% | inhibition [6] 1.68% | RAM network inhibition [7] 2.66%

O=c1cnn(-c2ccccc2)c(-c2ccccc2)c1
active: viability [5] 24%
inactive: growth inhibition [1] -15.7% | growth inhibition [2] -5.25% | viability increase [3] -6.23% | viability [4] 31.1% | inhibition [6] 2.04% | RAM network inhibition [7] 1.25%

CCOC(=O)C1CCCN(c2cc(=O)n(-c3ccccc3Cl)c(=O)[nH]2)C1 (configuration not stated)
inactive: growth inhibition [1] -3.86% | growth inhibition [2] -18.9% | viability increase [3] -1.99% | viability [4] 89.7% | viability [5] 94.5% | inhibition [6] 1.53% | RAM network inhibition [7] 0.31%

CCOc1ccc(-n2c(SCC(=O)NCc3ccco3)nc3c([nH]c4ccccc43)c2=O)cc1
inactive: growth inhibition [1] -2.76% | growth inhibition [2] -7.4% | viability increase [3] -3.17% | viability [4] 68.5% | viability [5] 64.1% | inhibition [6] 1.14% | RAM network inhibition [7] 7.07%

O=C(CN1c2cccc3cccc(c23)S1(=O)=O)NCc1ccc2c(c1)OCO2
inactive: growth inhibition [1] -1.29% | growth inhibition [2] -6.94% | viability increase [3] -3.03% | viability [4] 89.2% | viability [5] 82.6% | inhibition [6] 1.05% | RAM network inhibition [7] 5.12%

CCCCC(CC)C(=O)NCCCN1CCN(CCCNC(=O)C(CC)CCCC)CC1 (configuration not stated)
inactive: growth inhibition [1] -6.17% | growth inhibition [2] 2.97% | viability increase [3] -1.81% | viability [4] 87.3% | viability [5] 90.6% | inhibition [6] -0.16% | RAM network inhibition [7] 2.42%

Cc1cc(-c2ccco2)n(CC(=O)NCc2ccco2)n1
inactive: growth inhibition [1] -3.72% | growth inhibition [2] -9.28% | viability increase [3] -2.82% | viability [4] 100% | viability [5] 100% | inhibition [6] 0.355% | RAM network inhibition [7] 2.47%

Cc1oc(-c2ccccc2F)nc1CS(=O)CC(=O)NCc1ccc2c(c1)OCO2 (configuration not stated)
inactive: growth inhibition [1] -13.9% | growth inhibition [2] 2.87% | viability increase [3] -1.41% | viability [4] 94.2% | viability [5] 89.3% | inhibition [6] 2% | RAM network inhibition [7] 7.13%

CCOC(=O)N1CCC(NC(=O)c2ccc(CS(=O)(=O)c3ccc(OC)cc3)o2)CC1
inactive: growth inhibition [1] 5.7% | growth inhibition [2] -8.08% | viability increase [3] -2.5% | viability [4] 104% | viability [5] 94.1% | inhibition [6] 1.96% | RAM network inhibition [7] 1.82%

Cc1cc(Nc2ccc(C)c(C)c2)n2nc(C)nc2n1
inactive: growth inhibition [1] 6.21% | growth inhibition [2] 10.1% | viability increase [3] -4.63% | viability [4] 105% | viability [5] 96.9% | inhibition [6] 0.77% | RAM network inhibition [7] 3.69%

CCC(C)NC(=O)C1CCN(C(=O)c2ccccc2)CC1 (configuration not stated)
inactive: growth inhibition [1] -3.49% | growth inhibition [2] -5.37% | viability increase [3] 0.74% | viability [4] 102% | viability [5] 98.2% | inhibition [6] 1.18% | RAM network inhibition [7] 1.87%

CC(=O)Oc1c(Cl)c(N2CCOCC2)c(OC(C)=O)c2ccccc12
inactive: growth inhibition [1] -22.8% | growth inhibition [2] -7.78% | viability increase [3] -6.81% | viability [4] 70.4% | viability [5] 79% | inhibition [6] -0.75% | RAM network inhibition [7] 2.47%

Cc1cccc(CSc2nnc(Cn3c(=O)sc4ccccc43)n2C)c1
inactive: growth inhibition [1] -2.34% | growth inhibition [2] 1.82% | viability increase [3] -1.45% | viability [4] 86.4% | viability [5] 87.3% | inhibition [6] -0.065% | RAM network inhibition [7] 4.9%

O=C(NC1CCCc2ccccc21)C1CCC(CNc2c(N3CCOCC3)c(=O)c2=O)CC1 (configuration not stated)
inactive: growth inhibition [1] -6.7% | growth inhibition [2] 7.02% | viability increase [3] -0.75% | viability [4] 105% | viability [5] 107% | inhibition [6] 1.08% | RAM network inhibition [7] 1.43%

Cc1cccc(OCC(=O)Nc2ccc3c(c2)OCO3)c1C
inactive: growth inhibition [1] -5.98% | growth inhibition [2] -2.99% | viability increase [3] -0.26% | viability [4] 103% | viability [5] 103% | inhibition [6] 1.77% | RAM network inhibition [7] 7.79%

CC(CCc1ccccc1)NC(=O)C1CCN(c2nnc(-n3cccc3)s2)CC1 (configuration not stated)
inactive: growth inhibition [1] -2.63% | growth inhibition [2] -7.45% | viability increase [3] -0.45% | viability [4] 95.9% | viability [5] 88.5% | inhibition [6] 4.55% | RAM network inhibition [7] 4.94%

COc1ccc(CNc2ccc3cn[nH]c3c2)c(OC)c1OC
inactive: growth inhibition [1] -1.74% | growth inhibition [2] 1.43% | viability increase [3] -2.25% | viability [4] 74.7% | viability [5] 79.7% | inhibition [6] -0.465% | RAM network inhibition [7] 9.01%

Cc1ccc(C2CC(c3ccccc3)n3ncnc3N2)cc1 (configuration not stated)
inactive: growth inhibition [1] 1.32% | growth inhibition [2] 6.08% | viability increase [3] 1.68% | viability [4] 99.9% | viability [5] 98.8% | inhibition [6] 0.06% | RAM network inhibition [7] 1.8%

CCOC(=O)C1=C(C)N=c2s/c(=C\C(=O)OC)c(=O)n2C1c1ccc(OC)cc1 (configuration not stated)
inactive: growth inhibition [1] -2.88% | growth inhibition [2] 11.6% | viability increase [3] -2.64% | viability [4] 100% | viability [5] 101% | inhibition [6] 1.73% | RAM network inhibition [7] 4.95%
